From ChEMBL document CHEMBL3865813, “Neolignans from the Arils of Myristica fragrans as Potent Antagonists of CC Chemokine Receptor 3” (J Nat Prod, 2016) come the findings set out here.

The source made the active and inactive calls. The rule behind the calls is not given here.

The species entered for one data set is Mus musculus. Put plainly: Cytotoxicity against mouse L1.2 cells at 1.5 uM. It counts as toxicity, cell-based. The settings on record: l1.2, 1.5 µM.
`C=CCc1cc(OC)c(O[C@H](C)[C@@H](O)c2cc(OC)c(O)c(OC)c2)c(OC)c1`: the Activity entry is “Non-Toxic”.

The target of the next data set is T1, C-C chemokine receptor type 3 (Homo sapiens) (UniProt P51677).
T1 sequence (whole entry): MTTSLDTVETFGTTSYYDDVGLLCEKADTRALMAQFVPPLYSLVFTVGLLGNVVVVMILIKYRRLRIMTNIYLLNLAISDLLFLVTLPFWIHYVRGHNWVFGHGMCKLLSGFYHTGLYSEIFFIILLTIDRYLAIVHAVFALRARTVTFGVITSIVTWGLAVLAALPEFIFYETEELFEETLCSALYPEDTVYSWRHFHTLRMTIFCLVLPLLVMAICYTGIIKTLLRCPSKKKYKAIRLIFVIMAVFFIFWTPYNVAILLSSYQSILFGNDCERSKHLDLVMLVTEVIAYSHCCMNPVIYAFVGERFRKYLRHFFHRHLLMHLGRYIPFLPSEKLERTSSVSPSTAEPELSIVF
Put plainly: Antagonist activity at human EGFP-fused CCR3 expressed in mouse L1.2 cells assessed as inhibition of CCL11-induced chemotaxis at 1 uM measured after 1.5 hrs by PicoGreen dsDNA reagent-based assay. The class given is cell-based.
Conditions: not given
The procedure, abridged:
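Human CCR3 was stably expressed in mouse pre-B L1.2 cells by a retroviral pMX-IRES-EGFP vector, and EGFP+ cells were sorted. Test sample was at 1 μM (DMSO, 0.5% final) with 10 nM CCL11 in lower wells (phenol red-free RPMI/BSA). Cells at 8 × 10^6/mL crossed a 5 μm filter for 1.5 h at 37 °C. Migrated cells were lysed (0.1% Triton X-100) and quantified with PicoGreen. Three experiments, Dunnett's test vs control.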
Consider `C=CCc1cc(OC)c(O[C@H](C)[C@@H](O)c2ccc3c(c2)OCO3)c(OC)c1`, for which the inhibition result is “Active”.
On the same count and under the same terms, the same measure for `COc1cc([C@H]2O[C@@H](c3ccc(O)c(OC)c3)[C@H](C)[C@@H]2C)ccc1O`: “Active”.
As to `C=CCc1cc(OC)c(O[C@@H](C)[C@H](OC(C)=O)c2ccc(OC)c(OC)c2)c(OC)c1`, the inhibition entry was “Active”.
On the same count and under the same terms, the result for `C=CCc1cc(OC)c2c(c1)OCO2` reads “Active”; that for `C=CCc1cc(OC)c(O[C@H](C)Cc2ccc3c(c2)OCO3)c(OC)c1`, “Active”.
The same measure, in the same setting: the result for `C=CCc1cc(OC)c(O[C@H](C)[C@@H](O)c2cc(OC)c(O)c(OC)c2)c(OC)c1` reads “Active”.
In the case of `COc1cc([C@H]2O[C@@H](c3ccc(O)c(OC)c3)[C@@H](C)[C@@H]2C)ccc1O`, the inhibition entry was “Active”.
On to `COc1cc([C@H]2Oc3c(OC)cc(/C=C/C=O)cc3[C@@H]2C)ccc1O`, for which the inhibition entry is “Active”.
For the molecule `C/C=C/c1cc(OC)c2c(c1)[C@@H](C)[C@H](c1cc(OC)c(O)c(OC)c1)O2`, the inhibition result is “Active”.
Same read-out and setting: the result for `C/C=C/c1cc(OC)c2c(c1)[C@@H](C)[C@H](c1ccc(O)c(OC)c1)O2` reads “Active”.
